Assay results from different studies.
BRAF: Serine/threonine-protein kinase B-raf (BRAF, Homo sapiens, UniProt P15056)
BRAF V600E: Serine/threonine-protein kinase B-raf (BRAF, Homo sapiens, UniProt P15056, V600E)

| SMILES | target | effect on | mode | method | concentration | quantity | result |
| --- | --- | --- | --- | --- | --- | --- | --- |
| COc1ccc2[nH]c3c4[nH]c5ccc(OC)cc5c4c4c(c3c2c1)C(=O)NC4=O | BRAF | binding | – | competition with immobilised ligand | 1 µM | remaining binding | 86% |
| C=CC(=O)N1CCC([C@@H]2CCNc3c(C(N)=O)c(-c4ccc(Oc5ccccc5)cc4)nn32)CC1 | BRAF V600E | enzyme activity | inhibitor | – | 1 µM | inhibition | 0% |
| N#Cc1ccc(NC(=O)Nc2ccccc2)cc1 | BRAF | cell-free assay | – | competition with immobilised ligand | 25 µM | remaining binding | 100% |
| C=CC(=O)N1CCC[C@@H](n2nc(-c3ccc(Oc4ccccc4)cc3)c3c(N)ncnc32)C1 | BRAF | enzyme activity | inhibitor | – | 1 µM | inhibition | 51% |
| Cc1cc2c(C(N)=O)c(N)n(-c3c(C)ccc(O)c3C)c2nc1C | BRAF | enzyme activity | inhibitor | ADP detection | 3.333 µM | inhibition | 101% |
| COc1ccc2oc(-c3ccc4nc(N)oc4c3)c/c(=N\c3ccccc3NC(=O)CCN)c2c1 | BRAF | binding | – | – | 1 µM | remaining binding | 98% |
| CCCCC(=O)Nc1ccc(-c2ccc3ncn(CCC)c(=O)c3c2)cn1 | BRAF | binding | – | competition with immobilised ligand | 0.5 µM | remaining binding | 97% |
| C#Cc1cnc(Nc2ccnc(CO)c2)nc1Nc1ccccc1S(C)(=O)=NC#N (centres unmarked) | BRAF | cell-free assay | – | – | 1 µM | remaining signal | 92% |
| CN1CCN(C(=O)c2ccc(NC(=O)Nc3ccc(N(C)c4ccnc(Nc5ccc(CS(C)(=O)=O)cc5)n4)cc3)cc2)CC1 | BRAF V600E | binding | – | – | 1 µM | remaining binding | 85% |
| CO[C@@H]1[C@H](N(C)C(=O)c2ccccc2)C[C@H]2O[C@]1(C)n1c3ccccc3c3c4c(c5c6ccccc6n2c5c31)C(=O)NC4 | BRAF | enzyme activity | inhibitor | – | 1 µM | inhibition | 6% |
| Cc1ccc(NC(=O)c2ccnc(C(F)(F)F)c2)cc1-c1cc(OCCO)nc(N2CCOCC2)c1 | BRAF | binding | – | competition with immobilised ligand | 1 µM | remaining binding | 0.4% |
| CC#CC(=O)N1CCC[C@H]1c1nc(-c2ccc(C(=O)Nc3ccccn3)cc2)c2c(N)nccn12 | BRAF V600E | enzyme activity | inhibitor | – | 1 µM | inhibition | 44% |
| C[C@H]1CC[C@H](n2c3cnccc3c3cnc(Nc4ccc5c(n4)CCN(C(=O)CO)C5)nc32)CC1 | BRAF V600E | cell-free assay | – | – | 1 µM | remaining signal | 82% |
| C1=C/COCc2cc(ccc2OCCN2CCCC2)Nc2nccc(n2)-c2cccc(c2)COC/1 | BRAF | binding | – | – | 0.1 µM | remaining binding | 94% |
